These results are taken from ChEMBL document CHEMBL1130229, “Synthesis and antimalarial activity in vitro and in vivo of a new ferrocene-chloroquine analogue” (J Med Chem, 1997).

For data set [1], the system named is Plasmodium falciparum. The data set can be described thus: In vitro antimalarial activity against Plasmodium falciparum FCM17 parasite. In kind it is functional, organism-based. Summed up: (§1)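 Young trophozoite-stage P. falciparum cultures were exposed to drug at 0.001–10 μg/mL for 48 h, in triplicate. [³H]hypoxanthine uptake by schizonts was measured by scintillation counting, with drug-free cultures as controls. IC50 was taken from the regression line through mean dpm between maximum and minimum values, and given as mean and SD over n experiments.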

The subject of data set [2] is Plasmodium falciparum. Briefly: In vitro antimalarial activity against Plasmodium falciparum FCM6. In kind it is functional, organism-based. Summed up:
as §1

Data set [3] has as its system Plasmodium falciparum. Briefly: In vitro antimalarial activity against Plasmodium falciparum FG1. It counts as functional, organism-based. Summed up:
as §1

In data set [4] the test system is Plasmodium falciparum. The data set can be described thus: In vitro antimalarial activity against Plasmodium falciparum FG2 parasite. It counts as functional, organism-based. Summed up: as §1
Data set [5] deals with Plasmodium falciparum. Briefly: In vitro antimalarial activity against Plasmodium falciparum FG3. In kind it is functional, organism-based. Summed up:
as §1

For data set [6], the system named is Plasmodium falciparum. Briefly: In vitro antimalarial activity against Plasmodium falciparum FG4. In kind it is functional, organism-based. Summed up:
as §1

Data set [7] relates to Plasmodium falciparum. The data set can be described thus: In vitro antimalarial activity against Plasmodium falciparum SGE2. In kind it is functional, organism-based. Summed up:
as §1

A short description of data set [8]: Compound was tested antimalarial activity in mice (Mus musculus), infected with Plasmodium berghei N., activity is expressed as the mortality rate at a concentration of 1 mg/kg. in experiment 1; 5 out of 5. It counts as ADME, organism-based. Also noted: dose 1 mg/kg. The settings on record: in vivo.
A short description of data set [9]: Compound was tested antimalarial activity in mice (Mus musculus), infected with Plasmodium berghei N., activity is expressed as the mortality rate at a concentration of 10 mg/kg. in experiment 1; 0 out of 5. In kind it is ADME, organism-based. Further details: dose 10 mg/kg. To be noted: in vivo.
Data set [10] has as its system Mus musculus. The data set can be described thus: Antimalarial activity in mice (Mus musculus), infected with Plasmodium berghei N. activity is expressed as the percent of parasitaemia observed in mice (Mus musculus) at end of 4-day test at a concentration of 10 mg/kg in experiment 2. In kind it is functional. Summed up: (§2)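 4-day suppressive test in female Swiss mice (25 g), infected at day 0 with 10⁷ parasitized RBC from a donor at 20–30% parasitemia. Drug given subcutaneously in PBS once daily, days 0–3; dose in chloroquine base equivalents. Controls received PBS. Parasitemia was counted on 1000 RBC in Giemsa-stained thin films at day 4 and expressed as percent of control-mouse parasitemia.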

Data set [11] deals with Mus musculus. The data set can be described thus: Antimalarial activity in mice (Mus musculus), infected with Plasmodium berghei N. activity is expressed as the percent of parasitaemia observed in mice (Mus musculus) at end of 4-day test at a concentration of 1 mg/kg in experiment 2. In kind it is functional. Summed up:
as §2

Data set [12] has as its system Mus musculus. The data set can be described thus: Antimalarial activity in mice (Mus musculus), infected with Plasmodium berghei N. activity is expressed as the percent of parasitaemia observed in mice (Mus musculus) at end of 4-day test at a concentration of 10 mg/kg in experiment 1. It counts as functional. Summed up: as §2
Data set [13] has as its system Mus musculus. The data set can be described thus: Antimalarial activity in mice (Mus musculus), infected with Plasmodium berghei N. activity is expressed as the percent of parasitaemia observed in mice (Mus musculus) at end of 4-day test at a concentration of 1 mg/kg in experiment 1. It counts as functional. Summed up:
as §2

The test system of data set [14] is Mus musculus. Briefly: Antimalarial activity in mice (Mus musculus), infected with Plasmodium yoelii NS. activity is expressed as the percent of parasitaemia observed in mice (Mus musculus) at end of 4-day test at a concentration of 1 mg/kg in experiment 1. In kind it is functional. Summed up: as §2
For data set [15], the system named is Mus musculus. The data set can be described thus: Antimalarial activity in mice (Mus musculus), infected with Plasmodium yoelii NS., activity is expressed as the percent of parasitaemia observed in mice (Mus musculus) at end of 4 day test at a concentration of 1 mg/kg in experiment 2. It counts as functional. Summed up: as §2
In data set [16] the test system is Mus musculus. Briefly: Antimalarial activity in mice (Mus musculus), infected with Plasmodium yoelii NS., activity is expressed as the percent of parasitaemia observed in mice (Mus musculus) at end of 4-day test at a concentration of 10 mg/kg in experiment 1. In kind it is functional. Summed up:
as §2

Data set [17] has as its system Mus musculus. The data set can be described thus: Antimalarial activity in mice (Mus musculus), infected with Plasmodium yoelii NS. activity is expressed as the percent of parasitaemia observed in mice (Mus musculus) at end of 4-day test at a concentration of 10 mg/kg in experiment 2. In kind it is functional. Summed up: as §2
For data set [18], the system named is Mus musculus. The data set can be described thus: Compound was tested for the antimalarial activity in mice (Mus musculus), infected with Plasmodium berghei N., activity is expressed as the percent of parasitaemia observed in mice (Mus musculus) at end of 4 day test at a concentration of 10 mg/kg in experiment 2. In kind it is functional, organism-based. Also noted: dose 10 mg/kg. Summed up:
as §2

Data set [19] relates to Mus musculus. The data set can be described thus: Compound was tested for the antimalarial activity in mice (Mus musculus), infected with Plasmodium berghei N., activity is expressed as the percent of parasitaemia observed in mice (Mus musculus) at end of 4 day test at a concentration of 1 mg/kg in experiment 1. It counts as functional, organism-based. Further details: dose 1 mg/kg. Summed up: as §2

Data set [20] relates to Mus musculus. The data set can be described thus: Compound was tested for the antimalarial activity in mice (Mus musculus), infected with Plasmodium berghei N., activity is expressed as the percent of parasitaemia observed in mice (Mus musculus) at end of 4-day test at a concentration of 10 mg/kg in experiment 1. It counts as functional, organism-based. Further details: dose 10 mg/kg. Summed up: as §2

Data set [21] relates to Mus musculus. The data set can be described thus: Compound was tested for the antimalarial activity in mice (Mus musculus), infected with Plasmodium berghei N., activity is expressed as the percent of parasitaemia observed in mice (Mus musculus) at end of 4-day test at a concentration of 1 mg/kg in experiment 2. In kind it is functional, organism-based. Further details: dose 1 mg/kg. Summed up:
as §2

For data set [22], the system named is Mus musculus. The data set can be described thus: Compound was tested for the antimalarial activity in mice (Mus musculus), infected with Plasmodium yoelii NS., activity is expressed as the percent of parasitaemia observed in mice (Mus musculus) at end of 4-day test at a concentration of 1 mg/kg in experiment 1. In kind it is functional, organism-based. Also noted: dose 1 mg/kg. Summed up: as §2

In data set [23] the test system is Mus musculus. The data set can be described thus: Compound was tested for the antimalarial activity in mice (Mus musculus), infected with Plasmodium yoelii NS., activity is expressed as the percent of parasitaemia observed in mice (Mus musculus) at end of 4-day test at a concentration of 1 mg/kg in experiment 2. Also noted: dose 1 mg/kg. It counts as functional, organism-based. Summed up: as §2

The subject of data set [24] is Mus musculus. The data set can be described thus: Compound was tested for the antimalarial activity in mice (Mus musculus), infected with Plasmodium yoelii NS., activity is expressed as the percent of parasitaemia observed in mice (Mus musculus) at end of 4-day test at a concentration of 10 mg/kg in experiment 1. Further details: dose 10 mg/kg. It counts as functional, organism-based. Summed up: as §2

For data set [25], the system named is Mus musculus. Briefly: Compound was tested for the antimalarial activity in mice (Mus musculus), infected with Plasmodium yoelii NS., activity is expressed as the percent of parasitaemia observed in mice (Mus musculus) at end of 4-day test at a concentration of 10 mg/kg in experiment 2. In kind it is functional, organism-based. Also noted: dose 10 mg/kg. Summed up:
as §2

A word on the IC50: it is the midpoint of a concentration-inhibition curve. Lower therefore signals greater potency in that assay. With “7-Chloro-4-[[[2-[(N,N-methyl amino)]ferrocenyl]methyl]amino]quinoline; bis-(2,3-Dihydroxy-succinic acid) [listing 1 of 2 here]”, the IC50 in the data set on Plasmodium falciparum [1] was determined as 0.177 mg/L; in the data set with Plasmodium falciparum [2], 0.061 mg/L; in the data set with Plasmodium falciparum [3], 0.067 mg/L; in the data set on Plasmodium falciparum [4] it was 0.059 mg/L; in the data set on Plasmodium falciparum [5], 0.095 mg/L; in the data set on Plasmodium falciparum [6], 0.057 mg/L. This molecule came in with an IC50 in the data set with Plasmodium falciparum [7] of 0.16 mg/L. For the same molecule, the Mortality in [8] came to 5; in data set [9], 0.
With `CCN(CC)CCCC(C)Nc1ccnc2cc(Cl)ccc12` (stereo not given) [CHLOROQUINE], the Parasitemia stood at 0.59% with Mus musculus [10]; 60.1% in the data set on Mus musculus [11]; 2.08% in the data set with Mus musculus [12]; 69.2% with Mus musculus [13]; 64.7% with Mus musculus [14]; 76.6% in the data set on Mus musculus [15]. The Parasitemia in the data set on Mus musculus [16] and in the data set on Mus musculus [17] was 0% throughout.
“7-Chloro-4-[[[2-[(N,N-methyl amino)]ferrocenyl]methyl]amino]quinoline; bis-(2,3-Dihydroxy-succinic acid) [listing 2 of 2 here]”: the Parasitemia in the data set on Mus musculus [18] worked out at 0%; in the data set with Mus musculus [19], 75.5%; in the data set on Mus musculus [20], 0%; with Mus musculus [21], 75.8%; in the data set with Mus musculus [22], 125%; with Mus musculus [23] it was 109%. Moreover, the Parasitemia worked out at 0.3% in the data set on Mus musculus [24] and 0% with Mus musculus [25].
